The results in this text go back to ChEMBL document CHEMBL3297718, “Ultrasound-assisted one-pot four-component synthesis of novel 2-amino-3-cyanopyridine derivatives bearing 5-imidazopyrazole scaffold and their biological broadcast” (Eur J Med Chem, 2014).

Data set [1] deals with Mycobacterium tuberculosis. Kind of data set: Antitubercular activity against Mycobacterium tuberculosis H37Rv. The format is functional. The method, boiled down:
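M. tuberculosis H37Rv was grown on Lowenstein–Jensen medium with compound at a single concentration of 250, and compared against control tubes of medium alone with the organism. Results are given as % inhibition, and the concentration giving complete inhibition of colonies was taken as the active concentration.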

The nature of data set [2]: Antioxidant activity assessed as ferric ion reducing activity using fe3+-TPTZ at 200 mg/ml measured as ascorbic acid per 100 g sample by FRAP assay. The format is physicochemical. In a few lines:
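FRAP assay, modified Benzie–Strain. Reagent combined TPTZ in 40 mM HCl, aqueous FeCl₃·6H₂O and acetate buffer at pH 3.6. Sample solution was mixed with 3 mL reagent and incubated 25 min at 37 °C. Fe(II)–TPTZ absorbance was read at 593 nm against an ascorbic acid standard. Results are given as ascorbic equivalents, mmol/100 g compound.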

In another data set the test system is Vibrio cholerae. Kind of data set: Antimicrobial activity against Vibrio cholerae MTCC 3906 by broth microdilution method. The class given is functional.
Data set [3] deals with Mycobacterium tuberculosis. Kind of data set: Antitubercular activity against Mycobacterium tuberculosis H37Rv at 250 ug/ml. The format is functional.
A further data set deals with Streptococcus pneumoniae. The data set is described as follows: Antimicrobial activity against Streptococcus pneumoniae MTCC 1936 by broth microdilution method. The format is functional.
A further data set relates to Candida albicans. The data set is described as follows: Antimicrobial activity against Candida albicans MTCC 227 by broth microdilution method. The class given is functional. In a few lines:
(§1)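 Broth microdilution following NCCLS. Compounds were diluted in 2% DMSO in water. Fungi were grown in Sabouraud dextrose broth. Inoculum was set to 10⁸ CFU mL⁻¹ by turbidity. A primary serial-dilution screen was followed by a secondary set of lower dilutions for primary actives. Tubes were incubated at 37 °C, with growth noted at 24 and 48 h. MIC was the highest dilution preventing turbidity after spot subculture.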

The test system of a further data set is Bacillus subtilis. Kind of data set: Antimicrobial activity against Bacillus subtilis MTCC 441 by broth microdilution method. The format is functional. The method, boiled down: as §1
The test system of a further data set is Clostridium tetani. The data set is described as follows: Antimicrobial activity against Clostridium tetani MTCC 449 by broth microdilution method. The class given is functional.
The subject of a further data set is Aspergillus fumigatus. The data set is described as follows: Antimicrobial activity against Aspergillus fumigatus MTCC 3008 by broth microdilution method. The format is functional. The method, boiled down:
as §1

Another data set has as its system Salmonella typhi. The data set is described as follows: Antimicrobial activity against Salmonella typhi MTCC 98 by broth microdilution method. The format is functional, Salmonella enterica subsp. enterica serovar Typhi. The note with it: Salmonella enterica.
The subject of a further data set is Escherichia coli. Kind of data set: Antimicrobial activity against Escherichia coli MTCC 443 by broth microdilution method. The class given is functional. In a few lines: as §1

Values after ≈ are worked out from the molar mass of the structure shown. Some results are limits rather than exact numbers.

For the molecule `Cc1nn(-c2ccccc2)c(-n2ccnc2)c1C=O`, the MIC in data set [1] is 100 µg/mL (≈ 396 µM); in the data set with Vibrio cholerae, 250 µg/mL (≈ 991 µM); with Streptococcus pneumoniae, 500 µg/mL (≈ 1980 µM); in the data set on Candida albicans it was greater than 1000 µg/mL; with Bacillus subtilis it was 250 µg/mL (≈ 991 µM); with Clostridium tetani, 250 µg/mL (≈ 991 µM). Besides, the MIC against Aspergillus fumigatus is greater than 1000 µg/mL; in the data set on Salmonella typhi it was 125 µg/mL (≈ 495 µM); in the data set with Escherichia coli, 100 µg/mL (≈ 396 µM). For the same molecule, the Activity in [2] was 242.88 mmol. Further, the inhibition at 250 µg/mL in data set [3] stood at 91%.

For `COc1ccc(-c2cc(-c3c(C)nn(-c4ccccc4)c3-n3ccnc3)c(C#N)c(N)n2)cc1`, the MIC is 62.5 µg/mL (≈ 140 µM) in [1]; 200 µg/mL (≈ 447 µM) against Vibrio cholerae; 125 µg/mL (≈ 279 µM) against Streptococcus pneumoniae; greater than 1000 µg/mL against Candida albicans; 100 µg/mL (≈ 223 µM) in the data set on Bacillus subtilis; 200 µg/mL (≈ 447 µM) with Clostridium tetani. Further, the MIC against Aspergillus fumigatus stood at 1000 µg/mL (≈ 2230 µM); against Salmonella typhi it was 200 µg/mL (≈ 447 µM); with Escherichia coli, 125 µg/mL (≈ 279 µM). In data set [2], the Activity was 400.22 mmol. In addition, the inhibition at 250 µg/mL in [3] was determined as 94%.

In the case of `Cc1nn(-c2ccccc2)c(-n2ccnc2)c1-c1cc(-c2ccco2)nc(N)c1C#N`, the MIC in [1] amounted to 25 µg/mL (≈ 61.4 µM); against Vibrio cholerae, 100 µg/mL (≈ 245 µM); with Streptococcus pneumoniae, 100 µg/mL (≈ 245 µM); in the data set on Candida albicans, 500 µg/mL (≈ 1230 µM); against Bacillus subtilis it was 100 µg/mL (≈ 245 µM); with Clostridium tetani, 150 µg/mL (≈ 368 µM). Besides, the MIC in the data set with Aspergillus fumigatus was greater than 1000 µg/mL; with Salmonella typhi, 100 µg/mL (≈ 245 µM); against Escherichia coli it was 250 µg/mL (≈ 614 µM). Besides, the Activity in data set [2] amounted to 456.32 mmol. The molecule also showed an inhibition at 250 µg/mL in data set [3] of 96%.

With `Cc1cn(-c2c(-c3cc(-c4ccco4)nc(N)c3C#N)c(C)nn2-c2ccccc2)cn1`, the MIC in data set [1] was 100 µg/mL (≈ 237 µM); in the data set with Vibrio cholerae, 200 µg/mL (≈ 475 µM); in the data set on Streptococcus pneumoniae, 250 µg/mL (≈ 593 µM); against Candida albicans, greater than 1000 µg/mL; with Bacillus subtilis, 500 µg/mL (≈ 1190 µM); against Clostridium tetani, 500 µg/mL (≈ 1190 µM). Also, the MIC was greater than 1000 µg/mL with Aspergillus fumigatus, 200 µg/mL (≈ 475 µM) with Salmonella typhi and 250 µg/mL (≈ 593 µM) against Escherichia coli. Further, the Activity in [2] was 397.24 mmol. The molecule also had an inhibition at 250 µg/mL in data set [3] of 92%.
